Screens: PubChem BioAssay, The Scripps Research Institute Molecular Screening Center
GPR7 antag: blocks human GPR7 receptor signaling; P48145; GPR7-expressing cells, fluorescence antagonist assay; inhibition, % at 4.4 µM; 290,000 tested, 1.1% active; in the data active = inhibition above about 16%, passing the limit was not always enough;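 note: cells stimulated with the agonist NPW; 0% = agonist with vehicle and 100% = vehicle without agonist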
CHO parental Ca: counter-screen for OX1R antagonists: effect in parental CHO cells. parental CHO-K1, ATP-induced calcium, Fluo-8 fluorescence. inhibition, % at 5.6 µM. 330,000 tested, 0.63% active. AID 463079;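 active = inhibition above that plate's mean sample inhibition plus 3 SD, cut at about 26% in these data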;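 note: 0% = ATP-challenged DMSO wells and 100% = DMSO wells without ATP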
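Material: Parental CHO cells | Reagent: ATP | Compound dosing: Single nominal dose of 5.6 µM per compound | Detection: Intracellular calcium via Fluo-8 no-wash fluorescent dye | Read-out: % inhibition of ATP-induced calcium mobilization | Benchmarks: Low control ATP plus DMSO, high control DMSO only | Replicates: Singlicate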
TAAR1 ag: human TAAR1 agonism; CHO RD-HGA16 TAAR1, Fluo-8 calcium fluorescence; vehicle wells 0%, saturating PEA agonist 100%; 360,000 tested, 0.99% active; activation, % at 3 µM; Q96RJ0;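 active = activation above the mean activation of all test compounds in the run plus 3 SD, cut at about 38% in these data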
Target sequence (Q96RJ0 whole entry, looked up): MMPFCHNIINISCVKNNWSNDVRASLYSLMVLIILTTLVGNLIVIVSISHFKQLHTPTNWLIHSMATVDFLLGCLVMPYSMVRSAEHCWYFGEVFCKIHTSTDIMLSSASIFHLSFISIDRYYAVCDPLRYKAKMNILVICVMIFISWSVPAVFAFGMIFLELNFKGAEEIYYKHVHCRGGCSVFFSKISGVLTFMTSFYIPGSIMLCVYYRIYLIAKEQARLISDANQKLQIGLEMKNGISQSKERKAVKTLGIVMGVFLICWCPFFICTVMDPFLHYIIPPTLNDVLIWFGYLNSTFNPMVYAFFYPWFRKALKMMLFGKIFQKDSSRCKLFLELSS
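System: CHO-derived RD-HGA16 cells with stable Gα16 and human TAAR1 / Times: 17-24 h plating, Fluo-8 75 min 37 °C, 30 min RT / Technique: calcium-sensitive Fluo-8 signal, excitation 470-495, emission 515-575 nm / Measure: % activation relative to PEA EC100 response / Benchmarks: DMSO and PEA EC100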
OX1R antag-1: blocks the human orexin 1 receptor; CHO/OX1R cells, Fluo-8 calcium fluorescence, orexin A; 330,000 tested, 0.43% active; inhibition, % at 5 µM;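 active = inhibition above its plate's threshold, mean inhibition of all tested compounds on the plate plus 3 SD, cut at about 37% in these data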;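 note: 0% = orexin A challenge wells and 100% = SB-334867-A antagonist wells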
Target sequence (O43613 whole entry, looked up): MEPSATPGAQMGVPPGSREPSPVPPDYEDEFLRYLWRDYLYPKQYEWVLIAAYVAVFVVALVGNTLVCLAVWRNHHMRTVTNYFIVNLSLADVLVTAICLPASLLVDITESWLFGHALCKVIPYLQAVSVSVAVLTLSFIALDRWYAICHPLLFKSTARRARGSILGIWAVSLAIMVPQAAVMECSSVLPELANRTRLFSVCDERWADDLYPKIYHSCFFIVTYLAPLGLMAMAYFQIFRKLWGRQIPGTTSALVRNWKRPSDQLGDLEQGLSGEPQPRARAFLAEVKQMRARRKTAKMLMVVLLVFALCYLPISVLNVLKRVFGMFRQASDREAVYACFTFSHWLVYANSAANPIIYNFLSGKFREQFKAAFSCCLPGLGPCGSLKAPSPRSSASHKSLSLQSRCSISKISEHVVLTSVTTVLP
TAAR1 antag: antagonists of human TAAR1; Q96RJ0; AID 624466; inhibition, % at 3 µM; CHO RD-HGA16 TAAR1, Fluo-8 calcium fluorescence, antagonist; 360,000 tested, 1.5% active;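 active = inhibition above a per-plate cutoff, the mean inhibition of test compounds on that plate plus 3 SD, cut at about 49% in these data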;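 note: 0% = DMSO plus EC80 beta-PEA response and 100% = DMSO alone without agonist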
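Material: RD-HGA16 CHO cells with stable hTAAR1 and Gα16; Dosing: single nominal final test compound concentration of 3 µM; Schedule: seeding 17-24 h prior, 75-min 37 °C, 30-min RT dye loading; Detection: kinetic Fluo-8 calcium fluorescence measurement; Measure: % inhibition from peak post-agonist over basal fluorescence ratio; Benchmarks: vehicle and agonist controls.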
OX1R antag-2: blocks the human orexin 1 receptor | OX1R-expressing cells, FRET antagonist read-out | inhibition, % at 6.6 µM | 330,000 tested, 1.8% active | AID 485270; in the data active = inhibition mostly above about 38%, no sharp cut-off; inactive = mostly below about 40%;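 note: 0% = agonist challenge alone and 100% = reference antagonist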
TAAR1 nonsel count: counter-screen for TAAR1 antagonists: nonselective antagonists; counterscreen cell line, calcium fluorescence, antagonist mode; AID 651780; shares compounds with TAAR1 antag; 2,400 tested, 77% active; inhibition, % at 3 µM; in the data active = inhibition above about 22%;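 note: CHO-Ga16 host cells stimulated with ATP at an EC80 level; 0% = agonist EC80 plus vehicle and 100% = vehicle without agonist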
TAAR1 ant conf: human TAAR1 antagonism, confirmed | shares compounds with TAAR1 antag | TAAR1-expressing cells, fluorescence antagonist read-out | inhibition, % at 3 µM | 2,400 tested, 40% active | AID 651785; in the data active = inhibition above about 49%;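 note: CHO-Ga16 host cells challenged with agonist PEA near its EC80; 0% = agonist at EC80 plus vehicle and 100% = vehicle with no agonist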
Ga16 ag counter: counter-screen for TAAR1 antagonists: nonselective Ga16 agonists; shares compounds with TAAR1 antag; Ga16-expressing cells, calcium fluorescence, agonist counterscreen; activation, % at 3 µM; 2,400 tested, 18% active; in the data active = activation above about 12%;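 note: 0% = vehicle wells and 100% = saturating stimulus response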
TAAR1 ag count: activates human TAAR1 in antagonist counter-screen. hTAAR1 cell line, fluorescence activation, agonist mode. shares compounds with TAAR1 antag. activation, % at 3 µM. 2,400 tested, 2% active. AID 651955; in the data active = activation above about 37%;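 note: CHO cells stably expressing TAAR1 with calcium dye readout; 0% = DMSO vehicle and 100% = full agonist response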
* marks the source's active call; other numbers are inactive results; / = not tested or not shown. The list is not random: actives were taken first. Their share in the collection is about 4.5%.

SMILES	GPR7 antag	CHO parental Ca	TAAR1 ag	OX1R antag-1	TAAR1 antag	OX1R antag-2	TAAR1 nonsel count	TAAR1 ant conf	Ga16 ag counter	TAAR1 ag count
OC1(c2cccc(C(F)(F)F)c2)CCN(c2ccc(-c3ccccc3)nn2)CC1	-11.6	-4.7	9.6	-12.6	74.6*	14.6	19.1	39.2	3.9	-1.1
Cc1ccc2c(c1)-c1nc3ccccc3cc1C2=NC1CCCCC1	-5.4	-7.1	4.1	-2.2	-6.8	52.3	/	/	/	/
COc1ccc(CCN2C(=O)c3[nH]nc(-c4ccccc4O)c3C2c2cccc(Cl)c2)cc1 (stereo not drawn)	-12.2	-10.3	12.2	-39.6	58.7*	8.5	19.4	40.0	8.1	11.6
O=C(COC(=O)c1ccccc1C(=O)c1ccc(Cl)c([N+](=O)[O-])c1)NC1CCCCCC1	30.2*	39.0*	13.0	47.9*	73.8*	20.9	34.9*	53.7*	8.7	9.6
COc1ccc(NC(=O)CC2C(=O)N(C)C(=S)N2CCc2ccc(F)cc2)cc1 (stereo not drawn)	-0.1	-2.8	18.7	-13.6	58.5*	2.1	31.3*	50.2*	14.5*	11.1
COc1cccc(OC)c1C(=O)Nc1cc(C)nn1-c1nc2ccccc2[nH]1	-27.6	-19.8	7.8	-8.7	69.2*	17.5	28.3*	48.9*	4.3	-0.3
O=C(Nc1cccnc1)c1sc(Nc2ccccc2)nc1-c1ccccc1	-7.1	-23.8	13.7	-32.2	58.6*	16.5	34.4*	36.8	8.3	10.9
COc1ccc(CNC(=O)C(c2ccco2)N(C(=O)c2ccccn2)c2ccccc2)cc1 (stereo not drawn)	-0.4	-19.9	10.0	-6.6	64.0*	10.5	22.2*	34.4	6.0	3.7
COC(=O)C1=C(C)N(Cc2cccc(C(F)(F)F)c2)C(=NCc2cc(OC)c(OC)c(OC)c2)NC1c1cccc(F)c1 (stereo not drawn)	/	/	31.3	/	28.8	/	/	/	/	/
COc1ccc(-c2csc(NC(=O)C3COc4ccccc4O3)n2)cc1OC (stereo not drawn)	-3.6	0.1	5.1	-20.7	61.8*	14.8	29.3*	40.4	7.2	5.2
COCCN(Cc1ccccc1)C(=O)c1cc(-c2ccc(OC)c(OC)c2)nc2ccccc12	-22.5	-24.8	4.0	-20.1	62.2*	26.9	26.1*	44.6	5.6	8.7
O=C(NCCO)c1cccc(Nc2nc(-c3ccccc3)c3cc(Cl)ccc3n2)c1	-20.1	-16.4	9.8	-24.7	48.9*	10.4	30.5*	36.9	5.5	14.4
O=C(Nc1ccc(S(=O)(=O)N2CCCCC2c2cccnc2)cc1)c1ccccc1F (stereo not drawn)	6.9	-10.4	12.0	-10.2	56.3*	39.1	27.2*	34.2	9.8	9.4
COC(=O)c1cccc(S(=O)(=O)N(Cc2ccco2)Cc2cc3ccc(OC)cc3[nH]c2=O)c1	-0.6	-17.5	21.0	15.4	56.6*	40.2*	33.5*	57.2*	10.3	6.5
COc1ccc(CC(N)c2csc(Nc3ncccn3)n2)cc1 (stereo not drawn)	/	/	1.9	/	-0.3	/	/	/	/	/
Cc1ccc(Nc2nc(NCc3cccs3)nc3ccsc23)c(C)c1	/	/	28.0	/	76.2*	/	57.3*	65.5*	18.4*	26.4
CCN1CCN(C(=O)c2ccc(Cl)c(S(=O)(=O)N3CCCCC3)c2)CC1	-4.9	-7.4	1.1	-13.6	-14.4	23.8	/	/	/	/
Nc1cc(Cl)ccc1C(=O)OCC(=O)N1CCCCCC1	/	-4.8	2.4	3.2	103.3*	-0.2	11.2	4.9	4.3	7.4
CCOC(=O)C1(Cc2cccc(F)c2)CCN(C(=O)C2CCC2)CC1	7.9	-3.7	5.8	-17.2	104.9*	11.1	13.9	-3.1	5.2	6.5
CCOc1ccc(-c2csc(NC(=O)c3cccc(N4C(=O)CCC4=O)c3)n2)cc1	-4.8	11.0	18.8	-18.6	68.1*	15.0	31.7*	43.9	12.1*	13.6
O=C(c1cc2nc(-c3ccccc3)cc(C(F)(F)F)n2n1)N1CCN2CCCC2C1 (stereo not drawn)	5.1	-9.8	0.2	-23.9	-16.5	28.4	/	/	/	/
C(=N\Nc1nc(Nc2ccccc2)nc(Nc2ccccc2)n1)/c1cccnc1	-1.0	-16.9	9.0	-22.3	56.7*	29.9	25.2*	45.5	5.2	0.6
COCCN(CC(=O)Nc1cccc(C)c1C)C(=O)c1cc(-c2ccncc2)nc2ccccc12	/	-44.7	18.3	-38.0	74.3*	2.3	31.3*	55.9*	7.2	6.2
COC(=O)c1[nH]c2ccccc2c1NC(=O)CN1CCN(c2cccc(Cl)c2)CC1	-1.5	-10.9	13.4	2.3	61.6*	-1.7	30.4*	47.4	9.0	3.5
CSc1ncccc1C(=O)OCC(=O)N1CCCC1	/	-6.4	-2.8	11.1	101.0*	2.0	-4.2	-11.7	8.3	2.6
SMILES	GPR7 antag	CHO parental Ca	TAAR1 ag	OX1R antag-1	TAAR1 antag	OX1R antag-2	TAAR1 nonsel count	TAAR1 ant conf	Ga16 ag counter	TAAR1 ag count
CCCCc1nc(NCCNC(=O)c2ccccc2)c(C#N)c2c1CSC(C)(C)C2	-4.6	-22.5	14.8	-35.0	67.9*	7.2	29.6*	52.2*	6.7	5.6
COc1cc(C(=O)N/N=C/c2ccc3c(c2)c2ccccc2n3C)ccc1O	-19.5	/	1.5	/	13.0	/	/	/	/	/
COC(=O)[C@]12C[C@H](CC(=O)N3CCN(C(=O)c4ccco4)CC3)C(=O)N(CCC3=CCCCC3)C1=C[C@H](C(C)(C)C)O[C@@H]2C	/	/	-2.3	/	-18.6	/	/	/	/	/
CCCCNc1c(-c2ccc(SC3CCCCC3)c(OC)c2)nc2ccc(C)cn12	/	25.4	2.4	21.3	73.6*	13.5	36.2*	36.0	0.2	0.2
CC(=O)N1CC(C)Oc2ccc(S(=O)(=O)NC(CC(=O)O)c3cc(C)ccc3C)cc21 (stereo not drawn)	-7.8	-9.3	0.6	14.7	2.7	9.9	/	/	/	/
COc1ccc(CNC(=O)CCNS(=O)(=O)c2cccc3nsnc23)cc1	-12.5	-6.1	0.7	-14.8	9.1	45.6	/	/	/	/
